According to ChEMBL document CHEMBL2069242, “Structure and activity relationship in the (S)-N-chroman-3-ylcarboxamide series of voltage-gated sodium channel blockers” (Bioorg Med Chem Lett, 2012):
Values after ≈ are worked out from the molar mass of the structure shown. Active and inactive are the calls of the source. The calls are words filed in the database; no cut-off is given here.

Tests used:
[1] = biological target: Sodium channel protein type 5 subunit alpha (Homo sapiens, UniProt Q14524); assay: Inhibition of human NaV1.5 expressed in CHO cells by IonWorks assay; assay type: cell-based
Sodium channel protein type 5 subunit alpha, sequence (Q14524 whole entry): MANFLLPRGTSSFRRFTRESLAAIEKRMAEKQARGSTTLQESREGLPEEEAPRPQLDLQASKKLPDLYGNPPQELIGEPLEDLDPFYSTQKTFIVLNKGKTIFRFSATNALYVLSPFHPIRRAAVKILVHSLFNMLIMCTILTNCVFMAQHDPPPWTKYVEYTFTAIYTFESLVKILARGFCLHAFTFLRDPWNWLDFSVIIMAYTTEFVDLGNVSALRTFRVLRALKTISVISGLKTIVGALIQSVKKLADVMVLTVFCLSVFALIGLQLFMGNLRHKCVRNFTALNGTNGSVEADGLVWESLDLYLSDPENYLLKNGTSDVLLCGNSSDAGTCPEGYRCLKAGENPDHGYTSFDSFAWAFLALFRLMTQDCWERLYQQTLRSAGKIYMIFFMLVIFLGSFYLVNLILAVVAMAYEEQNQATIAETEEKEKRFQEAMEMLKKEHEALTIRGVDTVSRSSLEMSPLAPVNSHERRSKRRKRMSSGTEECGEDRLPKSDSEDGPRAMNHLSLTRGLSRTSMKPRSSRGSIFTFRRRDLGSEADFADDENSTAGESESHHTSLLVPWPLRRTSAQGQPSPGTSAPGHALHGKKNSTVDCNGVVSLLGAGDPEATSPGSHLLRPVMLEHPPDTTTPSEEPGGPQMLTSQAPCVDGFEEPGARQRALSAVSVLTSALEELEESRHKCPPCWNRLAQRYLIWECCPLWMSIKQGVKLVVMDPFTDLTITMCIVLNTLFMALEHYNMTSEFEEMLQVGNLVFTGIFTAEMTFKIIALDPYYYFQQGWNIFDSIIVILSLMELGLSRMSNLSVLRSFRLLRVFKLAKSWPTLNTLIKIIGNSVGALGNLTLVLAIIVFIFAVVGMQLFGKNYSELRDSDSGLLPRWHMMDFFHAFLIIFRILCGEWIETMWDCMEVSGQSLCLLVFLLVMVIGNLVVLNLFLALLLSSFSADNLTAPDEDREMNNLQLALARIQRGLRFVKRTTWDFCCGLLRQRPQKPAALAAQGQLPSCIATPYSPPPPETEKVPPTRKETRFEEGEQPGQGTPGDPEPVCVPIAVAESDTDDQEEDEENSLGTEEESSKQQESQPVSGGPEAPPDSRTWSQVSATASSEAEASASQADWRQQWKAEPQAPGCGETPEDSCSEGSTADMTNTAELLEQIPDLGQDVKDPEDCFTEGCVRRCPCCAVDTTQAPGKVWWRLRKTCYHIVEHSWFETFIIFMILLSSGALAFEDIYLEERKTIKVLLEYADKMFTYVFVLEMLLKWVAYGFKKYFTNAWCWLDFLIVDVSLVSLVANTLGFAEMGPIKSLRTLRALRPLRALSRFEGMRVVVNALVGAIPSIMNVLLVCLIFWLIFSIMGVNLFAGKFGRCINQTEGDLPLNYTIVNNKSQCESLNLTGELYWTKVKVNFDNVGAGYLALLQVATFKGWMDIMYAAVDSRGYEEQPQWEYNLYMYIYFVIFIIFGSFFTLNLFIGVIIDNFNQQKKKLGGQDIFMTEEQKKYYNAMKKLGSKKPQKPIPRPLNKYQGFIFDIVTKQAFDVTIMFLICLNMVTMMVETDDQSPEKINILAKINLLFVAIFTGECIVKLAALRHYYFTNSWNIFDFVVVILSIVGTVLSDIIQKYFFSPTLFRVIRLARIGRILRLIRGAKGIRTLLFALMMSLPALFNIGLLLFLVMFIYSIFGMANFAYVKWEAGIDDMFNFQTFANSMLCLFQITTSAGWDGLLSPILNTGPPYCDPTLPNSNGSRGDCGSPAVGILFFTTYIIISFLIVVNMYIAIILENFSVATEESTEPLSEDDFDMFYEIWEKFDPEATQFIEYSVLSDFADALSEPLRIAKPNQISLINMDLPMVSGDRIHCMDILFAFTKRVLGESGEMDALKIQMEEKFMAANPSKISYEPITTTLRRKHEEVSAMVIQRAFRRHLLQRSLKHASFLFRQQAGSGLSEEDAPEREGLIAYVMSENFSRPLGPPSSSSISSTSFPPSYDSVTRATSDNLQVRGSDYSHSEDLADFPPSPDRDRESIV

[2] = Solubility of the compound; assay type: physicochemical
Liver microsomes [3] = assay: Intrinsic clearance in human liver microsomes assessed per ug of protein; assay type: ADME, Microsome
Liver microsomes [4] = assay: Intrinsic clearance in rat liver microsomes assessed per ug of protein; assay type: ADME, Microsome
[5] = biological target: Sodium channel protein type 9 subunit alpha (Homo sapiens, UniProt Q15858); assay: Inhibition of human NaV1.7 expressed in HEK293 cells by whole-cell voltage clamp assay; assay type: cell-based
Sodium channel protein type 9 subunit alpha, sequence (Q15858 whole entry): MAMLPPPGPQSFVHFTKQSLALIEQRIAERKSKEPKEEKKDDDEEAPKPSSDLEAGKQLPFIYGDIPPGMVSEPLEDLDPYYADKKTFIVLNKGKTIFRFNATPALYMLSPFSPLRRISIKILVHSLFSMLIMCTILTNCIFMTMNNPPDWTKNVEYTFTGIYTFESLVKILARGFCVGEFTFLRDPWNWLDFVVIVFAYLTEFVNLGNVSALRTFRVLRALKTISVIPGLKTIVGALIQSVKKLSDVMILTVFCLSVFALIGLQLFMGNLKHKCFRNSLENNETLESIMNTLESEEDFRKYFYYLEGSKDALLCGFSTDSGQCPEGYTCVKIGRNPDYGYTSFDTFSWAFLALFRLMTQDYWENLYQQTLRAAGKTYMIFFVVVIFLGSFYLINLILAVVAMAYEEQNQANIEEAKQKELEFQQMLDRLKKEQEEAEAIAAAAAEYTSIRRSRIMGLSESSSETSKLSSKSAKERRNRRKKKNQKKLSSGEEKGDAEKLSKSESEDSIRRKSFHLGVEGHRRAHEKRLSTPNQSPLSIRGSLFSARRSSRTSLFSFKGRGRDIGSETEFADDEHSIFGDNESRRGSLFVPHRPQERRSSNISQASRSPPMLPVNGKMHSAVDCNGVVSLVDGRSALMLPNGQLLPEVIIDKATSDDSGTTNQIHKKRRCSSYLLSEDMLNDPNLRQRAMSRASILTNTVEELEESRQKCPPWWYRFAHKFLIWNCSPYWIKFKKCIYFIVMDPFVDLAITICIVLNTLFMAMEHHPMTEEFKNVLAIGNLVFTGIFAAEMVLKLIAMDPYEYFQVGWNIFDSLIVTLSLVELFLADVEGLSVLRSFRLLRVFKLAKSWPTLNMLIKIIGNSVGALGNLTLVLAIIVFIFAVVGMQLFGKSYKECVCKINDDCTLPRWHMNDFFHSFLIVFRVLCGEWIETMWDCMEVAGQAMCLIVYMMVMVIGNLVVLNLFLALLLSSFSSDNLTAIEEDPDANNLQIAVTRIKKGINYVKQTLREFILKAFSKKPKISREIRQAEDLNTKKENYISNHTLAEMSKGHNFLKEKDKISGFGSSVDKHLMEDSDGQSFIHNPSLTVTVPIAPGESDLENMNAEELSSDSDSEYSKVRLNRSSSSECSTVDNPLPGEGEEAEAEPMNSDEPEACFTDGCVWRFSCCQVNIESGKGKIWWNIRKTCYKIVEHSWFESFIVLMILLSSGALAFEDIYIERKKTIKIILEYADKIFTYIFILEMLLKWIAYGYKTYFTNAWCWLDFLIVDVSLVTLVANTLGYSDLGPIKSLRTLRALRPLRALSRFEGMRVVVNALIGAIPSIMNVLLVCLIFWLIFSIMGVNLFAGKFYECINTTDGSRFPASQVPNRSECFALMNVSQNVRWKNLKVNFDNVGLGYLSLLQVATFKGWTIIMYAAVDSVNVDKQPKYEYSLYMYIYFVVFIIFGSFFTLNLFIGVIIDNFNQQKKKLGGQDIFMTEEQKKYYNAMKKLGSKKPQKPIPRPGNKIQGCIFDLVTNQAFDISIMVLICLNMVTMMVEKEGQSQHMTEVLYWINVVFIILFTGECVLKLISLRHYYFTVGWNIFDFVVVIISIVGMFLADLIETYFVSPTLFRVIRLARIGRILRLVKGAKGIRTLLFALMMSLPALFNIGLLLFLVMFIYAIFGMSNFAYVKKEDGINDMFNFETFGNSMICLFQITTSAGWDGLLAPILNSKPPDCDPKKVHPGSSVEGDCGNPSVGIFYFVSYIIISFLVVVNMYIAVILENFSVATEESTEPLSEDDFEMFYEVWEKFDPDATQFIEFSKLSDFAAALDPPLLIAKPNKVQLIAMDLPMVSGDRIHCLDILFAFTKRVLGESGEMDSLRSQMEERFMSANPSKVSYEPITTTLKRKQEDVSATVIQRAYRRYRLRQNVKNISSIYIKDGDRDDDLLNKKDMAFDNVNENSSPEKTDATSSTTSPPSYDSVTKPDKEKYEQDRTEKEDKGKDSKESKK
Summary of the method: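 Human NaV1.7 α-subunit stably expressed in HEK293 cells. Currents were recorded by perforated whole-cell automated planar patch clamp (IonWorks Quattro) in D-PBS external solution with 5.5 mM glucose. Cells were held at −65 mV, and a train of eight 30 ms steps to −20 mV at 3 Hz was applied. Half-log serial dilutions were made in DMSO, giving 0.3% DMSO in the recording solution.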

[6] = biological target: Voltage-gated inwardly rectifying potassium channel KCNH2 (Homo sapiens, UniProt Q12809); assay: Inhibition of human ERG expressed in CHO cells by IonWorks HT assay; assay type: cell-based
Voltage-gated inwardly rectifying potassium channel KCNH2, sequence (Q12809 whole entry): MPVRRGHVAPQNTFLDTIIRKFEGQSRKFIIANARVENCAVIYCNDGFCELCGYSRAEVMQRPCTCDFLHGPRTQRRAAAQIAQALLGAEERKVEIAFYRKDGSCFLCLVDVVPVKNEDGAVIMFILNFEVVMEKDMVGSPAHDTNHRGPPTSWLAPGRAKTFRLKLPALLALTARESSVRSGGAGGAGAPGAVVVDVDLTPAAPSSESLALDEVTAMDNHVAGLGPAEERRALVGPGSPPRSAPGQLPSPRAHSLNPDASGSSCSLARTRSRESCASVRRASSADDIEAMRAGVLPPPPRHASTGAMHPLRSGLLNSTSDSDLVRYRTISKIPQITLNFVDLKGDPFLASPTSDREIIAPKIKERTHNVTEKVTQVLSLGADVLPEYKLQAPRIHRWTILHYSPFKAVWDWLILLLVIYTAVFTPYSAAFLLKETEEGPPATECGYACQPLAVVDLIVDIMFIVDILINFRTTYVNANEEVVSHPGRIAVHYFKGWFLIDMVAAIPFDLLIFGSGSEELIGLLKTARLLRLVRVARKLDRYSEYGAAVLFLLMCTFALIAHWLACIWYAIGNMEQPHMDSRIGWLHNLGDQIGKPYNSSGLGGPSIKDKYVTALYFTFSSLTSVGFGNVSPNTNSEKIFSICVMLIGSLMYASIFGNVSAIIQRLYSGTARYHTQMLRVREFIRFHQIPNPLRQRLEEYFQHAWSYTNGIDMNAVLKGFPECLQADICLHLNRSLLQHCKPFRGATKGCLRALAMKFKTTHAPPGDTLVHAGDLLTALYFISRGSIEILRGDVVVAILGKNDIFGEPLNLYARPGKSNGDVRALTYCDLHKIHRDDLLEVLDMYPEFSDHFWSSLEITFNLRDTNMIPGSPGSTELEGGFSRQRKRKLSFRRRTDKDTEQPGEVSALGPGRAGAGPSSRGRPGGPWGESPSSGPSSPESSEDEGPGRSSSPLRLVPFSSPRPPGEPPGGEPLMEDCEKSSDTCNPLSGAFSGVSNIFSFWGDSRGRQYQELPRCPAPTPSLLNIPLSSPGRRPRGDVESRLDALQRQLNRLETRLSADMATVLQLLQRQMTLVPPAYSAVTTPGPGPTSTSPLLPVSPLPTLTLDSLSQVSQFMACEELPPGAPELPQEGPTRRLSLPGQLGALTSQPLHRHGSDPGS

[7] = biological target: Serotonin (5-HT) receptor (Homo sapiens) (UniProt P30939+P41595+Q13639+P28222+P46098+P08908+P28221+P28223+P28335+P28566+P34969+P50406+P47898+A5X5Y0+O95264+Q70Z44+Q8WXA8); assay: Activity at 5HT receptor; assay type: protein assay
[8] = biological target: T1, Growth hormone secretagogue receptor type 1 (Homo sapiens, UniProt Q92847); assay: Displacement of [125I]ghrelin from GHS receptor at 10 uM
[9] = biological target: T2, Alpha-2B adrenergic receptor (Homo sapiens) (UniProt P18089); assay: Displacement of [3H]rauwolscine from adrenergic alpha2B receptor at 10 uM
T2 sequence (whole entry): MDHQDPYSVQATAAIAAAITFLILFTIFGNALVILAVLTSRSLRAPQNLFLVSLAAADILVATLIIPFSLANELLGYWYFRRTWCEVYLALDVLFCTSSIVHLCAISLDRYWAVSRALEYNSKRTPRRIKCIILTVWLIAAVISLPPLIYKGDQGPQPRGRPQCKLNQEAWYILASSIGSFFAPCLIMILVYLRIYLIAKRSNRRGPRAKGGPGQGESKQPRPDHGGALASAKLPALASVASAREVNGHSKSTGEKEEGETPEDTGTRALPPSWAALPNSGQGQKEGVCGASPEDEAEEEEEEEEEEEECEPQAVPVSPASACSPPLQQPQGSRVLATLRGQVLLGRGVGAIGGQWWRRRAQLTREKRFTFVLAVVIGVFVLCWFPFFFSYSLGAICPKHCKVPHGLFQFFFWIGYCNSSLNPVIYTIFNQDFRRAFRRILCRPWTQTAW

[10] = Half life in Sprague-Dawley rat at 3 umol/kg, iv; assay type: ADME, organism-based; conditions: in vivo
Summary of the method: (§1)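 Rat pharmacokinetics used fasted male Sprague–Dawley rats, three animals per administration route per compound. The intravenous dose was 3 µmol/kg, with a separate oral arm.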

[11] = Clearance in Sprague-Dawley rat at 3 umol/kg, iv; assay type: ADME, organism-based; conditions: in vivo; summary of the method: as §1
[12] = Volume of distribution at steady state in Sprague-Dawley rat at 3 umol/kg, iv; assay type: ADME, organism-based; conditions: in vivo, read-out: Vdss; summary of the method: as §1
Rattus norvegicus [13] = assay: Dose normalized AUC in Sprague-Dawley rat at 10 umol/kg, po; assay type: ADME, organism-based; conditions: in vivo; summary of the method: as §1
Rattus norvegicus [14] = assay: Dose normalized AUC in Sprague-Dawley rat at 3 umol/kg, iv; assay type: ADME, organism-based; conditions: in vivo; summary of the method: as §1
[15] = Oral bioavailability in Sprague-Dawley rat at 10 umol/kg; assay type: ADME, organism-based; conditions: in vivo; summary of the method: as §1
[16] = biological target: T3, Sodium-dependent dopamine transporter (Homo sapiens, UniProt Q01959); assay: Displacement of [125I]RTI-55 from DAT at 10 uM
[17] = Tmax in Sprague-Dawley rat at 10 umol/kg, po; assay type: ADME, organism-based; conditions: in vivo; summary of the method: as §1
[18] = biological target: T4, 5-hydroxytryptamine receptor 1A (Homo sapiens) (UniProt P08908); assay: Activity at 5HT1A receptor
T4 sequence (whole entry): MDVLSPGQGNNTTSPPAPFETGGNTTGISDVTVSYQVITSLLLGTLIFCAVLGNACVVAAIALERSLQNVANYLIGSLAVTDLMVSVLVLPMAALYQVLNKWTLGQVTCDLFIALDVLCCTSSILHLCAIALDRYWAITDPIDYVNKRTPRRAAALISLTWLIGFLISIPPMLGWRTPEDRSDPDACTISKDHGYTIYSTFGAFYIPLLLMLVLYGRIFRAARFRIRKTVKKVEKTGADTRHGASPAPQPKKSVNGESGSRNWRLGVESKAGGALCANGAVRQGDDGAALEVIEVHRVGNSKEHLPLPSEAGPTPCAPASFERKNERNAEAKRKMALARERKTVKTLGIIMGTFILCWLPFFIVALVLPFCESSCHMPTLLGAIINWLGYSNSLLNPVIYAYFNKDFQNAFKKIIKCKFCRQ

[19] = Half life in Sprague-Dawley rat at 10 umol/kg, po; assay type: ADME, organism-based; conditions: in vivo; summary of the method: as §1
[20] = biological target: 5-hydroxytryptamine receptor 1B (Homo sapiens) (UniProt P28222); assay: Activity at 5HT1B receptor
[21] = Cmax in Sprague-Dawley rat at 10 umol/kg, po; assay type: ADME, organism-based; set-up: dose 10 umol/kg, route oral; conditions: in vivo; summary of the method: as §1
[22] = biological target: T3, Sodium-dependent dopamine transporter; assay: Displacement of [125I]RTI-55 from DAT
[23] = biological target: T1, Growth hormone secretagogue receptor type 1; assay: Displacement of [125I]ghrelin from GHS receptor

| Compound | IC50 [1] [µM] | solubility [2] [µM] | CLint (Liver microsomes [3]) [µL/min/mg] | CLint (Liver microsomes [4]) [µL/min/mg] | IC50 [5] [µM] | IC50 [6] [µM] | other results |
| --- | --- | --- | --- | --- | --- | --- | --- |
| O=C(N[C@@H]1COc2cccc(-c3cccnc3)c2C1)c1ccc(OC(F)(F)F)cc1 | 3.16 | 5 (≈ 2.07 µg/mL) | – | – | – | – | – |
| Cc1cnc(-c2cccc3c2C[C@H](NC(=O)c2ccc(COCC(F)(F)F)nc2)CO3)cn1 | 20 | 82 (≈ 37.6 µg/mL) | < 10 | < 10 | 0.501 | – | – |
| O=C(N[C@@H]1COc2cccc(-c3ccc(CO)nc3)c2C1)c1ccc(OCCOCC(F)(F)F)nc1 | 7.94 | 54 (≈ 27.2 µg/mL) | 11 | < 10 | 0.158 | 15.8 | – |
| O=C(N[C@@H]1COc2cccc(-c3ccncc3)c2C1)c1ccc(OCC(F)(F)F)nc1 | 3.16 | 9 (≈ 3.86 µg/mL) | 59 | 77 | – | 6.31 | – |
| CCCCOc1ccc(C(=O)N[C@@H]2COc3cccc(N4CCN(C)CC4)c3C2)cc1 | > 6.31 | 1 (≈ 0.424 µg/mL) | 361 | 82 | 1 | 6.31 | – |
| COCCn1nc(C)c(C(=O)N[C@@H]2COc3cccc(-c4ccncc4)c3C2)n1 | > 31.6 | 306 (≈ 120 µg/mL) | – | – | 25.1 | – | – |
| Cc1nn(-c2ccccc2)nc1C(=O)N[C@@H]1COc2cccc(N3CCN(C)CC3)c2C1 | 5.01 | 211 (≈ 91.3 µg/mL) | 14 | 4 | 0.316 | 7.94 | Activity [7]: Active |
| COCCn1nc(C)c(C(=O)N[C@@H]2COc3cccc(-c4cccnc4)c3C2)n1 | > 31.6 | 396 (≈ 156 µg/mL) | – | – | – | – | – |
| CN1CCN(c2cccc3c2C[C@H](NC(=O)c2ccc(OC(F)(F)F)cc2)CO3)CC1 | 2 | 27 (≈ 11.8 µg/mL) | 2.5 | 18 | 2 | 7.94 | – |
| COc1ncc(-c2cccc3c2C[C@H](NC(=O)c2ccc(OCC(F)(F)F)nc2)CO3)cc1F | 3.98 | 1.1 (≈ 0.525 µg/mL) | 19 | 10 | – | – | – |
| CN1CCN(c2cccc3c2C[C@H](NC(=O)c2ccc(OCCC(F)(F)F)nc2)CO3)CC1 | 5.01 | 379 (≈ 176 µg/mL) | < 10 | < 10 | 0.631 | 12.6 | – |
| COc1ncc(-c2cccc3c2C[C@H](NC(=O)c2ccc(OCCC(F)(F)F)nc2)CO3)cn1 | 3.98 | 3 (≈ 1.42 µg/mL) | < 10 | < 10 | – | – | – |
| COc1cnc(-c2cccc3c2C[C@H](NC(=O)c2ccc(OCC(F)(F)F)nc2)CO3)cn1 | > 25.1 | < 1 | 14 | 14 | 0.126 | > 31.6 | – |
| Cc1cnc(-c2cccc3c2C[C@H](NC(=O)c2ccc(OCC(F)(F)F)nc2)CO3)cn1 | > 3.16 | < 1 | 16 | < 10 | 0.0794 | > 31.6 | – |
| Cc1nn(-c2ccccc2)nc1C(=O)N[C@@H]1COc2cccc(-c3ccncc3)c2C1 | > 31.6 | 2 (≈ 0.823 µg/mL) | – | – | – | 3.98 | – |
| Cc1ncc(-c2cccc3c2C[C@H](NC(=O)c2ccc(OCC(F)(F)F)nc2)CO3)cn1 | 5.01 | 6.5 (≈ 2.89 µg/mL) | < 10 | < 10 | – | 10 | – |
| CN1CCN(c2cccc3c2C[C@H](NC(=O)c2ccc(OCC(F)(F)F)nc2)CO3)CC1 | 5.01 | 82 (≈ 36.9 µg/mL) | < 10 | < 10 | 0.794 | 7.94 | – |
| Cc1ccc(-n2nc(C)c(C(=O)N[C@@H]3COc4cccc(N5CCN(C)CC5)c4C3)n2)c(C)c1 | 2.51 | 4 (≈ 1.84 µg/mL) | – | 9 | 0.158 | – | CLH (Liver microsomes [3]): Stable |
| Cc1cc(-c2cccc3c2C[C@H](NC(=O)c2ccc(OCCOCC(F)(F)F)nc2)CO3)cnc1CO | 5.01 | 18 (≈ 9.32 µg/mL) | – | – | 0.794 | – | – |
| O=C(N[C@@H]1COc2cccc(-c3cncnc3)c2C1)c1ccc(OCCC(F)(F)F)nc1 | 3.98 | 23 (≈ 10.2 µg/mL) | 318 | 38 | – | – | – |
| COc1cnc(-c2cccc3c2C[C@@H](NC(=O)c2ccc(COCC(F)(F)F)nc2)CO3)cn1 | – | – | 16 | 21 | > 10 | – | – |
| COc1ncc(-c2cccc3c2C[C@H](NC(=O)c2ccc(OCC(F)(F)F)nc2)CO3)cn1 | 6.31 | < 1 | < 10 | < 10 | – | – | – |
| O=C(N[C@@H]1COc2cccc(-c3ccncc3)c2C1)c1ccc(OC(F)(F)F)cc1 | 3.98 | 2 (≈ 0.829 µg/mL) | 78 | – | 1 | 2.51 | – |
| COc1ncc(-c2cccc3c2C[C@H](NC(=O)c2ccc(COCC(F)(F)F)nc2)CO3)cn1 | 10 | 145 (≈ 68.8 µg/mL) | < 10 | < 10 | 0.251 | 15.8 | – |
| O=C(N[C@@H]1COc2cccc(-c3ccnc(CO)c3)c2C1)c1ccc(OCC(F)(F)F)nc1 | 6.31 | 17 (≈ 7.81 µg/mL) | 15 | < 10 | 0.501 | – | Activity [7]: inactive |
| CC(O)c1ccc(-c2cccc3c2C[C@H](NC(=O)c2ccc(OCCOCC(F)(F)F)nc2)CO3)cn1 (some centres not stated) | 10 | 18 (≈ 9.32 µg/mL) | 12 | < 10 | 0.794 | – | – |
| O=C(N[C@@H]1COc2cccc(-c3ccc(CO)nc3)c2C1)c1ccc(OCC(F)(F)F)nc1 | 6.31 | 58 (≈ 26.6 µg/mL) | 10 | < 10 | 0.158 | 10 | inhibition [8]: 98%; inhibition [9]: 55%; half-life [10]: 3.8 h; clearance [11]: 42.2 mL/min/kg; Vd [12]: 11 L/kg; AUC/dose (Rattus norvegicus [13]): 0.27 kg·h/L; AUC/dose (Rattus norvegicus [14]): 0.4 kg·h/L; bioavailability [15]: 66.3%; inhibition [16]: 80%; Tmax [17]: 1.5 h; Activity [18]: inactive; half-life [19]: 3.5 h; Activity [20]: inactive; Cmax [21]: 380 nM; IC50 [22]: 2 µM; Activity [7]: inactive; IC50 [23]: 0.2 µM |
| O=C(N[C@@H]1COc2cccc(-c3cccnc3)c2C1)c1ccc(OCC(F)(F)F)nc1 | 3.16 | 29 (≈ 12.5 µg/mL) | 161 | 64 | – | – | – |
| Cc1nn(CC(C)C)nc1C(=O)N[C@@H]1COc2cccc(-c3cccnc3)c2C1 | > 31.6 | 393 (≈ 154 µg/mL) | – | – | – | – | – |
